From ChEMBL document CHEMBL1137356, “Tricyclic imidazoline derivatives as potent and selective adenosine A1 receptor antagonists” (J Med Chem, 2006)
≈ marks a conversion by molar mass, not a printed value. Blank lines part the entries; values can stand above or below the molecule they belong to.

What was measured:
[1] = molecular target: Adenosine receptors; A1 & A2b (Homo sapiens) (UniProt P30542+P29275); assay: Selectivity for human adenosine A1 receptor over adenosine A2B receptor; assay type: protein assay
[2] = molecular target: Adenosine receptors; A1 & A2a (Homo sapiens) (UniProt P30542+P29274); assay: Selectivity for human adenosine A1 receptor over adenosine A2A receptor; assay type: protein assay
[3] = molecular target: Adenosine receptor A2a (Rattus norvegicus) (UniProt P30543); assay: Displacement of [3H]ZM-241385 from adenosine A2A receptor in rat striatal membrane at 10 uM relative to control; assay type: cell membranes; details: Striatum
[4] = molecular target: T1, Adenosine receptor A2b (Homo sapiens, UniProt P29275); assay: Displacement of [125I]3-(4-aminobenzyl)-8-phenyloxyacetate-1-propyl-xanthine from human adenosine A2B receptor
T1 sequence (P29275 whole entry): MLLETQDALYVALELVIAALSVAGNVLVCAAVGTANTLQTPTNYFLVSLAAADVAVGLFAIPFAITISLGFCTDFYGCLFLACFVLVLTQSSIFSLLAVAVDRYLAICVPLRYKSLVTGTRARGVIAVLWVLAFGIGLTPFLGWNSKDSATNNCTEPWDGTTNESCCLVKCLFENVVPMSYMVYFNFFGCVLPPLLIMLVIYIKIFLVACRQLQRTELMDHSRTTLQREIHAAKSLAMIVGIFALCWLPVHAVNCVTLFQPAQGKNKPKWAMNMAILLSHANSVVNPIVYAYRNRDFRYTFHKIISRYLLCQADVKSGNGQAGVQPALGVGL

[5] = molecular target: T2, Adenosine receptor A1 (Homo sapiens, UniProt P30542); assay: Displacement of [125I]ABA from human adenosine A1 receptor
T2 sequence (P30542 whole entry): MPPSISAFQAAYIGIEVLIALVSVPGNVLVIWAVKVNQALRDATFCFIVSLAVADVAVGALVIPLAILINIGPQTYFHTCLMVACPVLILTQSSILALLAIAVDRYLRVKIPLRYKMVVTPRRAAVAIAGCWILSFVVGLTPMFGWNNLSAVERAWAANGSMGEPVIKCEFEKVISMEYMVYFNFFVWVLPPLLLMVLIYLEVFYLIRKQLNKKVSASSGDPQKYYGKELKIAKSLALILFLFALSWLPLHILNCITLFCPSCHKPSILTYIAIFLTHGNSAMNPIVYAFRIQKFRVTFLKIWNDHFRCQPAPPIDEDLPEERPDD

[6] = molecular target: T3, Adenosine receptor A1 (Rattus norvegicus, UniProt P25099); assay: Displacement of [3H]DPCPX from adenosine A1 receptor in rat cerebral cortex; assay type: tissue-based
T3 sequence (P25099 whole entry): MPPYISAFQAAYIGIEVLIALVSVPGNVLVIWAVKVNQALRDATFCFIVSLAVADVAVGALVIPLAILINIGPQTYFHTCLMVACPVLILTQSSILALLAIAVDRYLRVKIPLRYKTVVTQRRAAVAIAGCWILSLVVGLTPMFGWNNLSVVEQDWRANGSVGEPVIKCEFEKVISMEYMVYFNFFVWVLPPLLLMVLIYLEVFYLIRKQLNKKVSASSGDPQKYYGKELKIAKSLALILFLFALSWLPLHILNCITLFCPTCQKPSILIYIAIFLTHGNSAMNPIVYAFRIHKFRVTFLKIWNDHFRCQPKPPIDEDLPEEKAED
In short: (§1)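 Rat brain membranes (cerebral cortex for A1, striatum for A2A) homogenized in 10 mM EDTA/10 mM Na-HEPES pH 7.4 with protease inhibitors, washed, stored at -80 °C. 40-70 µg protein incubated in triplicate with radioligand plus seven competitor concentrations in HEPES/EDTA buffer with 2 units/mL adenosine deaminase, 2.5 h, 21 °C. A1: [3H]DPCPX 2 nM, nonspecific with 10 µM NECA; A2A: [3H]ZM241385 0.5-1.2 nM, nonspecific with 10 µM XAC. GF/C filtration; single-site fit, Cheng-Prusoff Ki.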

[7] = molecular target: T4, Adenosine receptor A3 (Homo sapiens, UniProt P0DMS8); assay: Displacement of [125I]ABA from human adenosine A3 receptor
T4 sequence (P0DMS8 whole entry): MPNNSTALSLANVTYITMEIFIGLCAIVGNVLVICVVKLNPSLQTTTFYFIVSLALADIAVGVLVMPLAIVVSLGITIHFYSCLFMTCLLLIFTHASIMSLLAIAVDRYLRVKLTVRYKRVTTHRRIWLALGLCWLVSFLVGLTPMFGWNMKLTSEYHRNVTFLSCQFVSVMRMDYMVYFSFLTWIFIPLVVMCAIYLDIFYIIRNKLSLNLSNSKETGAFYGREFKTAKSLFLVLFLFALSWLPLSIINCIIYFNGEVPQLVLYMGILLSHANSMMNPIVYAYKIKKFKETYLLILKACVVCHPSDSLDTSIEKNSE

[8] = molecular target: Adenosine receptor A2a (Homo sapiens, UniProt P29274); assay: Displacement of [125I]ZM-241385 from human adenosine A2A receptor
[9] = system: Rattus norvegicus; assay: Volume of distribution in rat at 1 mg/kg, po; assay type: ADME, organism-based; set-up: dose 1 mg/kg, route oral; details: in vivo
In short: (§2)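 Rats given 1 mg/kg orally and intravenously to obtain pharmacokinetic parameters.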

[10] = (§3) AUC(last) in rat at 1 mg/kg, po; assay type: ADME, organism-based, Plasma; set-up: time 0 - last, dose 1 mg/kg, route oral; details: plasma; in short: as §2
[11] = Half life in rat 1 mg/kg, po; assay type: ADME, organism-based; set-up: dose 1 mg/kg, route oral; details: in vivo; in short: as §2
[12] = Oral bioavailability in rat at 1 mg/kg, iv and po; assay type: ADME, organism-based; details: in vivo; in short: as §2
[13] = system: Rattus norvegicus; assay: Sodium excretion level in po dosed rat diuresis model; assay type: ADME, organism-based
In short: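 Rats held in metabolic cages and dosed by gavage as 0.5% cmc suspension at several doses; urine collected for 4 h and sodium excretion (UNaV) measured.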

[14] = Clearance in rat at 1 mg/kg, po; assay type: ADME, organism-based; set-up: dose 1 mg/kg, route oral; details: in vivo; in short: as §2
[15] = system: Rattus norvegicus; assay: as §3; assay type: ADME, organism-based, Plasma; set-up: time 0 - last, dose 1 mg/kg, route oral; details: in vivo; in short: as §2
[16] = Aqueous solubility of the compound; assay type: physicochemical
[17] = molecular target: T3, Adenosine receptor A1; assay: Intrinsic activity at adenosine A1 receptor assessed as blockade of CPA in isolated spontaneously beating rat atria; assay type: functional; details: read-out: pA2 (converted)
[18] = molecular target: Adenosine receptor A2a (Rattus norvegicus, UniProt P30543); assay: Displacement of [3H]ZM-241385 from adenosine A2A receptor in rat striatal membrane; assay type: cell membranes, Striatum; in short: as §1
Adenosine receptor A2a (Rattus norvegicus, UniProt P30543), sequence (P30543 whole entry): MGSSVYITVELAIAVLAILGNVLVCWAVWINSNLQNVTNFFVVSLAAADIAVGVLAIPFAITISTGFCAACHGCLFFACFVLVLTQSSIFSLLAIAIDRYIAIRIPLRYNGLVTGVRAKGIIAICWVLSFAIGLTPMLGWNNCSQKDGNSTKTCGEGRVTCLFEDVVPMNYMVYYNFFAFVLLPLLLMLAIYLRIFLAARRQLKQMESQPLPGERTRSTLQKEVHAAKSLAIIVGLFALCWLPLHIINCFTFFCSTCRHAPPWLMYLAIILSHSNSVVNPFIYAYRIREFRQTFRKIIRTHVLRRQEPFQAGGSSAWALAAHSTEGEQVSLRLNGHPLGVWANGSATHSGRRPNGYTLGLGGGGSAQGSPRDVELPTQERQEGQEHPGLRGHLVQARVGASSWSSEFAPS

Adenosine receptor A2a (Homo sapiens, UniProt P29274), sequence (P29274 whole entry): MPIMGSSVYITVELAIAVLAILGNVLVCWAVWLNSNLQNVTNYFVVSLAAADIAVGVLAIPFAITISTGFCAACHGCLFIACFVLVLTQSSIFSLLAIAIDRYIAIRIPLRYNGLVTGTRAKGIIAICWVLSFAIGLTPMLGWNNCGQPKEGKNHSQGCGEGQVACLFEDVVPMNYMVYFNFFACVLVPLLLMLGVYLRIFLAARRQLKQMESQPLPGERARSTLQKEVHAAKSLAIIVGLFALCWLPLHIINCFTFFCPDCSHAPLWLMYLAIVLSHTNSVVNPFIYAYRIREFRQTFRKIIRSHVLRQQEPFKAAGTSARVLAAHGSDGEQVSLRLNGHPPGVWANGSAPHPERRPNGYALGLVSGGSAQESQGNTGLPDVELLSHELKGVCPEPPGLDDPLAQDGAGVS
Adenosine receptor A2a (Rattus norvegicus), sequence (P30543 whole entry): as the sequence (P30543 whole entry) above
Adenosine receptors; A1 & A2a (Homo sapiens), sequence (P29274 whole entry, looked up, one chain of several): as the sequence (P29274 whole entry) above

Ratio Ki [1]: 57
Ratio Ki [2]: 46
SMILES: CCCN1C(=O)N2C[C@@H](C(C)C)N=C2c2[nH]c(C34CCC(O)(CC3)CC4)nc21 [listing 1 of 2 here]

Activity [3]: 32%
Ratio Ki [1]: 37
Ki [4]: 2200 nM
Ki [5]: 60 nM
SMILES: CCCN1C(=O)N2C[C@@H](C)N=C2c2[nH]c(C34CCC(O)(CC3)CC4)nc21

Ratio Ki [1]: 215
Ratio Ki [2]: 275
SMILES: CCCn1c(=O)c2nc(C34CCC(O)(CC3)CC4)[nH]c2n(CCC)c1=O

Ki [6]: > 250 nM
SMILES: CCCN1C(=O)N2CC[C@@H](C)N=C2c2[nH]c(C34CCC(O)(CC3)CC4)nc21

Activity [3]: 83%
Ki [7]: > 10000 nM
Ratio Ki [1]: 54
Ki [4]: 1900 nM
Ki [8]: > 10000 nM
Ki [5]: 35 nM
Ratio Ki [2]: > 280
SMILES: CCCN1C(=O)N2C[C@@H](CC)N=C2c2[nH]c(C34CCC(CCC(=O)O)(CC3)CC4)nc21

Activity [3]: 80%
Ki [6]: > 250 nM
SMILES: CCCN1C(=O)N2C[C@H](CC)N=C2c2[nH]c(C34CCC(C(=O)O)(CC3)CC4)nc21

Activity [3]: 97%
Ki [6]: 170 nM
SMILES: CCCN1C(=O)N2C[C@@H](CC(C)C)N=C2c2[nH]c(C34CCC(O)(CC3)CC4)nc21

Ki [6]: 69 nM
SMILES: CCCN1C(=O)N2C(=NC[C@@H]2C)c2[nH]c(C34CCC(O)(CC3)CC4)nc21

Vdss [9]: 0.3 L/kg
AUC(0-t) [10]: 10000 ng·h/mL
half-life [11]: 3.1 h
bioavailability [12]: 99%
CL/F [14]: 1.6 mL/min/kg
SMILES: CCCn1c(=O)c2nc(C34CCC(CCC(=O)O)(CC3)CC4)[nH]c2n(CCC)c1=O.Cl
ED50 [13]: 0.01 mg/kg

Activity [3]: 91%
Ki [6]: 14 nM
SMILES: CCCN1C(=O)N2C[C@H](C(C)CC)N=C2c2[nH]c(C34CCC(O)(CC3)CC4)nc21 (stereo partly specified)

Vdss [9]: 0.9 L/kg
AUC [15]: 2600 ng·h/mL
half-life [11]: 3.1 h
bioavailability [12]: 77%
SMILES: CCCN1C(=O)N2C[C@@H](C(C)C)N=C2c2[nH]c(C34CCC(CCC(=O)O)(CC3)CC4)nc21.Cl
ED50 [13]: 0.01 mg/kg

Ratio Ki [1]: 26
Ratio Ki [2]: 200
SMILES: CCCN1C(=O)N2C[C@@H](CC)N=C2c2[nH]c(C34CCC(O)(CC3)CC4)nc21 [listing 1 of 2 here]

Activity [3]: 90%
SMILES: CCC[C@@H]1CN2C(=O)N(CCC)c3[nH]c(C45CCC(O)(CC4)CC5)nc3C2=N1

Activity [3]: 84%
SMILES: CCCN1C(=O)N2C[C@@H](Cc3ccccc3)N=C2c2[nH]c(C34CCC(O)(CC3)CC4)nc21

solubility [16]: 0.1 mg/mL (≈ 277 µM)
Ki [7]: > 1000 nM
Ki [4]: 430 nM
Ki [8]: 550 nM
Ki [5]: 2 nM
Ki [6]: 0.6 nM
SMILES: CCCn1c(=O)c2[nH]c(C34CCC(O)(CC3)CC4)nc2n(CCC)c1=O

Kb [17]: 0.158 nM
Ki [7]: > 10000 nM
Ki [4]: 90 nM
Ki [8]: 6400 nM
Ki [6]: 1 nM
SMILES: CCCn1c(=O)c2[nH]c(C34CCC(CCC(=O)O)(CC3)CC4)nc2n(CCC)c1=O [TONAPOFYLLINE]

Activity [3]: 48%
SMILES: CCCN1C(=O)N2C[C@@H](CC)N=C2c2[nH]c(C34CCC(C(=O)O)(CC3)CC4)nc21

Ki [6]: > 250 nM
SMILES: CCCN1C(=O)N2CC[C@@H](CC)N=C2c2[nH]c(C34CCC(O)(CC3)CC4)nc21

Ki [7]: > 10000 nM
Ki [4]: 3100 nM
Ki [8]: 18000 nM
Ki [5]: 45 nM
SMILES: CCCN1C(=O)N2C[C@@H](C(C)C)N=C2c2[nH]c(C34CCC(CCC(=O)O)(CC3)CC4)nc21 [listing 1 of 2 here]

Activity [3]: 79%
SMILES: CCCN1C(=O)N2C[C@@H](c3ccccc3)N=C2c2[nH]c(C34CCC(O)(CC3)CC4)nc21

Vdss [9]: 1.7 L/kg
AUC(0-t) [10]: 810 ng·h/mL
half-life [11]: 2.9 h
bioavailability [12]: 54%
CL/F [14]: 21 mL/min/kg
SMILES: CCCN1C(=O)N2C[C@@H](C(C)C)N=C2c2[nH]c(C34CCC(O)(CC3)CC4)nc21.Cl
ED50 [13]: 0.01 mg/kg

Activity [3]: 70%
Ki [6]: > 100 nM
SMILES: CCCN1C(=O)N2C[C@H](CC)N=C2c2[nH]c(C34CCC(O)(CC3)CC4)nc21

Activity [3]: 74%
Ratio Ki [1]: 69
Ratio Ki [2]: 400
SMILES: CCCN1C(=O)N2C[C@@H](C(C)C)N=C2c2[nH]c(C34CCC(CCC(=O)O)(CC3)CC4)nc21 [listing 2 of 2 here]

Ki [6]: 51 nM
SMILES: CCCN1C(=O)N2C(=NC[C@H]2C)c2[nH]c(C34CCC(O)(CC3)CC4)nc21

Ki [18]: 2700 nM
Kb [17]: 1.32 nM
Ki [7]: > 10000 nM
Ki [4]: 580 nM
Ki [8]: 4400 nM
Ki [5]: 22 nM
Ki [6]: 6 nM
SMILES: CCCN1C(=O)N2C[C@@H](CC)N=C2c2[nH]c(C34CCC(O)(CC3)CC4)nc21 [listing 2 of 2 here]

Ki [18]: 1100 nM
Kb [17]: 0.126 nM
Ki [7]: > 10000 nM
Ki [4]: 2000 nM
Ki [8]: 1600 nM
Ki [5]: 35 nM
Ki [6]: 4 nM
SMILES: CCCN1C(=O)N2C[C@@H](C(C)C)N=C2c2[nH]c(C34CCC(O)(CC3)CC4)nc21 [listing 2 of 2 here]

Activity [3]: 77%
Ki [6]: > 100 nM
SMILES: CCCN1C(=O)N2CCN=C2c2[nH]c(C34CCC(O)(CC3)CC4)nc21

solubility [16]: 100 mg/mL
Vdss [9]: 4.1 L/kg
AUC(0-t) [10]: 800 ng·h/mL
half-life [11]: 3.8 h
bioavailability [12]: 84%
CL/F [14]: 18 mL/min/kg
SMILES: CCCN1C(=O)N2C[C@@H](CC)N=C2c2[nH]c(C34CCC(O)(CC3)CC4)nc21.Cl
ED50 [13]: 0.01 mg/kg
